In brackets after ≈: the same amount, converted by molar mass.
How the values were obtained:
Assay type in all cases: functional
Escherichia coli = test: In vitro minimum inhibitory concentration against Escherichia coli SKF 12140
Streptococcus pyogenes [1] = test: Subcutaneously administration into mice infected with Streptococcus pyogenes C 203; details: sc
Procedure, shortened: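 Mice (five per treatment group, five groups) infected intraperitoneally with about 10⁵ cells of Strep. pyogenes C 203, about 100× the LD50. ED50 (mg/kg) was calculated from the percentage of mice surviving at each dose on day 7.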

Pseudomonas aeruginosa = test: In vitro minimum inhibitory concentration against Pseudomonas aeruginosa ATCC 10145
[2] = system: Staphylococcus epidermidis; test: In vitro minimum inhibitory concentration against Staphylococcus epidermis ATCC 12228
[3] = system: Staphylococcus haemolyticus; test: In vitro minimum inhibitory concentration against Staphylococcus hemolyticus 602 cell line; details: strain 602
Staphylococcus aureus = test: In vitro minimum inhibitory concentration against Staphylococcus aureus Tour
Streptococcus pneumoniae = test: In vitro minimum inhibitory concentration against Streptococcus pneumoniae UC41
Streptococcus pyogenes [4] = test: In vitro minimum inhibitory concentration against Streptococcus pyogenes C 203
Enterococcus faecalis = test: In vitro minimum inhibitory concentration against Streptococcus faecalis ATCC 7080
Proteus vulgaris = test: In vitro minimum inhibitory concentration against Proteus vulgaris X 19 ATCC 881

Row | SMILES | MIC (Escherichia coli) [µg/mL] | ED50 (Streptococcus pyogenes [1]) [mg/kg] | MIC (Pseudomonas aeruginosa) [µg/mL] | MIC [2] [µg/mL] | MIC [3] [µg/mL] | MIC (Staphylococcus aureus) [µg/mL] | MIC (Streptococcus pneumoniae) [µg/mL] | MIC (Streptococcus pyogenes [4]) [µg/mL] | MIC (Enterococcus faecalis) [µg/mL] | MIC (Proteus vulgaris) [µg/mL]
1 | N[C@H]1C(=O)N[C@@H]2Cc3ccc(c(Cl)c3)Oc3cc4cc(c3O)Oc3ccc(cc3Cl)[C@@H](O)[C@@H]3NC(=O)[C@H](NC(=O)[C@@H]4NC(=O)[C@@H](NC2=O)c2cc(O)cc(c2)Oc2cc1ccc2O)c1ccc(O)c(c1)-c1c(O)cc(O)cc1[C@@H](C(=O)NCCCN1CCOCC1)NC3=O | 8 (≈ 6.04 µM) | 1.4 | 32 (≈ 24.1 µM) | 0.06 (≈ 0.0453 µM) | 0.12 (≈ 0.0906 µM) | 0.06 (≈ 0.0453 µM) | 0.12 (≈ 0.0906 µM) | 0.06 (≈ 0.0453 µM) | 0.12 (≈ 0.0906 µM) | 64 (≈ 48.3 µM)
2 | CNCCN(C)C(=O)[C@H]1NC(=O)[C@H]2NC(=O)[C@H](NC(=O)[C@@H]3NC(=O)[C@H]4NC(=O)[C@@H](Cc5ccc(c(Cl)c5)Oc5cc3cc(c5O)Oc3ccc(cc3Cl)[C@H]2O)NC(=O)[C@H](N)c2ccc(O)c(c2)Oc2cc(O)cc4c2)c2ccc(O)c(c2)-c2c(O)cc(O)cc21 | 16 (≈ 12.6 µM) | 1.25 | 64 (≈ 50.4 µM) | 0.06 (≈ 0.0473 µM) | 0.12 (≈ 0.0946 µM) | 0.12 (≈ 0.0946 µM) | 0.12 (≈ 0.0946 µM) | 0.12 (≈ 0.0946 µM) | 0.12 (≈ 0.0946 µM) | > 128
3 | NCCCCCCNC(=O)[C@H]1NC(=O)[C@H]2NC(=O)[C@H](NC(=O)[C@@H]3NC(=O)[C@H]4NC(=O)[C@@H](Cc5ccc(c(Cl)c5)Oc5cc3cc(c5O)Oc3ccc(cc3Cl)[C@H]2O)NC(=O)[C@H](N)c2ccc(O)c(c2)Oc2cc(O)cc4c2)c2ccc(O)c(c2)-c2c(O)cc(O)cc21 | 4 (≈ 3.08 µM) | 0.54 | 64 (≈ 49.3 µM) | 0.06 (≈ 0.0463 µM) | 0.12 (≈ 0.0925 µM) | 0.06 (≈ 0.0463 µM) | 0.06 (≈ 0.0463 µM) | 0.06 (≈ 0.0463 µM) | 0.12 (≈ 0.0925 µM) | 64 (≈ 49.3 µM)
4 | CNCCNC(=O)[C@H]1NC(=O)[C@H]2NC(=O)[C@H](NC(=O)[C@@H]3NC(=O)[C@H]4NC(=O)[C@@H](Cc5ccc(c(Cl)c5)Oc5cc3cc(c5O)Oc3ccc(cc3Cl)[C@H]2O)NC(=O)[C@H](N)c2ccc(O)c(c2)Oc2cc(O)cc4c2)c2ccc(O)c(c2)-c2c(O)cc(O)cc21 | 4 (≈ 3.19 µM) | 2.2 | 32 (≈ 25.5 µM) | 0.03 (≈ 0.0239 µM) | 0.06 (≈ 0.0478 µM) | 0.06 (≈ 0.0478 µM) | 0.12 (≈ 0.0956 µM) | 0.06 (≈ 0.0478 µM) | 0.12 (≈ 0.0956 µM) | 32 (≈ 25.5 µM)
5 | N[C@H]1C(=O)N[C@@H]2Cc3ccc(c(Cl)c3)Oc3cc4cc(c3O)Oc3ccc(cc3Cl)[C@@H](O)[C@@H]3NC(=O)[C@H](NC(=O)[C@@H]4NC(=O)[C@@H](NC2=O)c2cc(O)cc(c2)Oc2cc1ccc2O)c1ccc(O)c(c1)-c1c(O)cc(O)cc1[C@@H](C(=O)N1CCOCC1)NC3=O | 16 (≈ 12.6 µM) | 1.02 | 64 (≈ 50.5 µM) | 0.016 (≈ 0.0126 µM) | – | 0.06 (≈ 0.0473 µM) | 0.12 (≈ 0.0946 µM) | 0.12 (≈ 0.0946 µM) | 0.12 (≈ 0.0946 µM) | 64 (≈ 50.5 µM)
6 | CCN1CCCC1CNC(=O)[C@H]1NC(=O)[C@H]2NC(=O)[C@H](NC(=O)[C@@H]3NC(=O)[C@H]4NC(=O)[C@@H](Cc5ccc(c(Cl)c5)Oc5cc3cc(c5O)Oc3ccc(cc3Cl)[C@H]2O)NC(=O)[C@H](N)c2ccc(O)c(c2)Oc2cc(O)cc4c2)c2ccc(O)c(c2)-c2c(O)cc(O)cc21 (stereo not given in full) | 4 (≈ 3.06 µM) | 1.25 | 64 (≈ 48.9 µM) | 0.06 (≈ 0.0458 µM) | 0.12 (≈ 0.0917 µM) | 0.06 (≈ 0.0458 µM) | 0.06 (≈ 0.0458 µM) | 0.06 (≈ 0.0458 µM) | 0.12 (≈ 0.0917 µM) | 32 (≈ 24.4 µM)
7 | CNCCCNC(=O)[C@H]1NC(=O)[C@H]2NC(=O)[C@H](NC(=O)[C@@H]3NC(=O)[C@H]4NC(=O)[C@@H](Cc5ccc(c(Cl)c5)Oc5cc3cc(c5O)Oc3ccc(cc3Cl)[C@H]2O)NC(=O)[C@H](N)c2ccc(O)c(c2)Oc2cc(O)cc4c2)c2ccc(O)c(c2)-c2c(O)cc(O)cc21 | 4 (≈ 3.15 µM) | 0.95 | 16 (≈ 12.6 µM) | 0.06 (≈ 0.0473 µM) | 0.25 (≈ 0.197 µM) | 0.06 (≈ 0.0473 µM) | 0.12 (≈ 0.0946 µM) | 0.06 (≈ 0.0473 µM) | 0.12 (≈ 0.0946 µM) | 16 (≈ 12.6 µM)
8 | CN(C)CCCCCNC(=O)[C@H]1NC(=O)[C@H]2NC(=O)[C@H](NC(=O)[C@@H]3NC(=O)[C@H]4NC(=O)[C@@H](Cc5ccc(c(Cl)c5)Oc5cc3cc(c5O)Oc3ccc(cc3Cl)[C@H]2O)NC(=O)[C@H](N)c2ccc(O)c(c2)Oc2cc(O)cc4c2)c2ccc(O)c(c2)-c2c(O)cc(O)cc21 | 8 (≈ 6.1 µM) | 0.72 | 64 (≈ 48.8 µM) | 0.06 (≈ 0.0458 µM) | 0.12 (≈ 0.0915 µM) | 0.06 (≈ 0.0458 µM) | 0.12 (≈ 0.0915 µM) | 0.06 (≈ 0.0458 µM) | 0.12 (≈ 0.0915 µM) | 128 (≈ 97.6 µM)
9 | CN(C)CCCCNC(=O)[C@H]1NC(=O)[C@H]2NC(=O)[C@H](NC(=O)[C@@H]3NC(=O)[C@H]4NC(=O)[C@@H](Cc5ccc(c(Cl)c5)Oc5cc3cc(c5O)Oc3ccc(cc3Cl)[C@H]2O)NC(=O)[C@H](N)c2ccc(O)c(c2)Oc2cc(O)cc4c2)c2ccc(O)c(c2)-c2c(O)cc(O)cc21 | 8 (≈ 6.17 µM) | 0.54 | 32 (≈ 24.7 µM) | 0.06 (≈ 0.0463 µM) | 0.12 (≈ 0.0925 µM) | 0.06 (≈ 0.0463 µM) | 0.12 (≈ 0.0925 µM) | 0.06 (≈ 0.0463 µM) | 0.12 (≈ 0.0925 µM) | 32 (≈ 24.7 µM)
10 | N[C@H]1C(=O)N[C@@H]2Cc3ccc(c(Cl)c3)Oc3cc4cc(c3O)Oc3ccc(cc3Cl)[C@@H](O)[C@@H]3NC(=O)[C@H](NC(=O)[C@@H]4NC(=O)[C@@H](NC2=O)c2cc(O)cc(c2)Oc2cc1ccc2O)c1ccc(O)c(c1)-c1c(O)cc(O)cc1[C@@H](C(=O)NCCCCCC(=O)N[C@@H]1[C@@H](O)[C@@H](O)[C@@H](CO)O[C@H]1O)NC3=O | 64 (≈ 43.4 µM) | 2.9 | > 128 | 0.06 (≈ 0.0407 µM) | – | 0.12 (≈ 0.0815 µM) | 0.25 (≈ 0.17 µM) | 0.12 (≈ 0.0815 µM) | 0.25 (≈ 0.17 µM) | > 128
11 | N[C@H]1C(=O)N[C@@H]2Cc3ccc(c(Cl)c3)Oc3cc4cc(c3O)Oc3ccc(cc3Cl)[C@@H](O)[C@@H]3NC(=O)[C@H](NC(=O)[C@@H]4NC(=O)[C@@H](NC2=O)c2cc(O)cc(c2)Oc2cc1ccc2O)c1ccc(O)c(c1)-c1c(O)cc(O)cc1[C@@H](C(=O)NC1CN2CCC1CC2)NC3=O (stereo not given in full) | 8 (≈ 6.12 µM) | 0.46 | 32 (≈ 24.5 µM) | 0.06 (≈ 0.0459 µM) | – | 0.12 (≈ 0.0918 µM) | 0.06 (≈ 0.0459 µM) | 0.06 (≈ 0.0459 µM) | 0.12 (≈ 0.0918 µM) | 64 (≈ 49 µM)
12 | N[C@H]1C(=O)N[C@@H]2Cc3ccc(c(Cl)c3)Oc3cc4cc(c3O)Oc3ccc(cc3Cl)[C@@H](O)[C@@H]3NC(=O)[C@H](NC(=O)[C@@H]4NC(=O)[C@@H](NC2=O)c2cc(O)cc(c2)Oc2cc1ccc2O)c1ccc(O)c(c1)-c1c(O)cc(O)cc1[C@@H](C(=O)NCCN1CCCC1)NC3=O | 8 (≈ 6.18 µM) | 1.6 | 64 (≈ 49.4 µM) | 0.016 (≈ 0.0124 µM) | – | 0.06 (≈ 0.0463 µM) | 0.12 (≈ 0.0927 µM) | 0.06 (≈ 0.0463 µM) | 0.12 (≈ 0.0927 µM) | 64 (≈ 49.4 µM)
13 | CN1CCN(C(=O)[C@H]2NC(=O)[C@H]3NC(=O)[C@H](NC(=O)[C@@H]4NC(=O)[C@H]5NC(=O)[C@@H](Cc6ccc(c(Cl)c6)Oc6cc4cc(c6O)Oc4ccc(cc4Cl)[C@H]3O)NC(=O)[C@H](N)c3ccc(O)c(c3)Oc3cc(O)cc5c3)c3ccc(O)c(c3)-c3c(O)cc(O)cc32)CC1 | 16 (≈ 12.5 µM) | 0.95 | 32 (≈ 25 µM) | 0.03 (≈ 0.0234 µM) | – | 0.06 (≈ 0.0468 µM) | 0.12 (≈ 0.0937 µM) | 0.12 (≈ 0.0937 µM) | 0.12 (≈ 0.0937 µM) | 64 (≈ 50 µM)

Reference: ChEMBL document CHEMBL1124366, “Synthesis and biological properties of N63-carboxamides of teicoplanin antibiotics. Structure-activity relationships” (J Med Chem, 1989)
